The target in data set [1] is Peptidyl-prolyl cis-trans isomerase A (Homo sapiens, UniProt P62937). Briefly: Binding affinity to human cyclophilin A by surface plasmon resonance method.
For data set [2], the system named is Hepatitis C virus. Kind of data set: Antiviral activity against HCV subtype 1b in human Huh7.5 cells expressing subgenomic HCV replicons and coexpressing luciferase reporter gene. It is filed as functional, cell-based, Hepacivirus hominis. The conditions noted are these: genotype 1b, Huh-7. In a few lines: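 Stable Huh7.5 lines carrying genotype 1a or 1b subgenomic replicons with luciferase reporter, made by RNA electroporation and G418 selection. Assay run in phenol red-free DMEM without G418, sixteen half-log compound dilutions, in triplicate. Luciferase signal read after 72 h relative to DMSO controls, giving EC50.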
(In general: In antiviral work, replicon cells carry a viral genome segment that copies itself.)

Data set [3] addresses T1, Solute carrier organic anion transporter family member 1B1 (Homo sapiens, UniProt Q9Y6L6).
T1 sequence (Q9Y6L6 whole entry): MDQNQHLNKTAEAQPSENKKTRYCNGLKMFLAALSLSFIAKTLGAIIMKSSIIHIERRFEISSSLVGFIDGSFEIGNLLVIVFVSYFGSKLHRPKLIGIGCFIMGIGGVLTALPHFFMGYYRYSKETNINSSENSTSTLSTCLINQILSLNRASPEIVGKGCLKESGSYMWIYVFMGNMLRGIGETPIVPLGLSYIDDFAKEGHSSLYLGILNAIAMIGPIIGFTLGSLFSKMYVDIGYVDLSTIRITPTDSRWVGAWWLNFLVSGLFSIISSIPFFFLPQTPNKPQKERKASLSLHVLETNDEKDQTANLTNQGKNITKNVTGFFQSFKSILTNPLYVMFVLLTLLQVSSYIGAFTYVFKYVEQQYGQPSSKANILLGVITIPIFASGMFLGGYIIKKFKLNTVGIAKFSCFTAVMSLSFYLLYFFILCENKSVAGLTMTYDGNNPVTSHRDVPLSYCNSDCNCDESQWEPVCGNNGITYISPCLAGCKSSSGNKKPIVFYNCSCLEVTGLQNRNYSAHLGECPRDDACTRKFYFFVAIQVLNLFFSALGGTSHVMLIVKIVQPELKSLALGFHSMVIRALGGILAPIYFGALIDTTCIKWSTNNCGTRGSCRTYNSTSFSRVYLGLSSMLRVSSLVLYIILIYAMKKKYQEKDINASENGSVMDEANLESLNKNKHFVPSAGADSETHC
Briefly: Inhibition of OATP1B1 (unknown origin) expressed in CHO cells using 8-fluorescein-cAMP substrate by fluorescent photometry. It is filed as ADME, cell-based. An outline of the steps: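 CHO-OATP1B1 cells and vector control cells cultured 2 days, then washed and equilibrated 15 min in HBSS + 10 mM HEPES. Exposed 10 min to 2.5 μM 8-fluorescein-cAMP with inhibitor at 0−30 μM (up to 1% DMSO). Cells washed and lysed, uptake measured by fluorescence, and IC50 taken from the concentration-response curve.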

The nature of data set [4]: Kinetic solubility of the compound in pH 7.0 water. To be noted: read-out: Kinetic_solubility. It is filed as physicochemical.
The target of data set [5] is Peptidyl-prolyl cis-trans isomerase F, mitochondrial (Homo sapiens, UniProt P30405). Kind of data set: Binding affinity to human cyclophilin F by surface plasmon resonance method. An outline of the steps:
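Surface plasmon resonance with biotinylated cyclophilin protein, single-cycle kinetics. Running buffer 10 mM HEPES pH 7.4, 150 mM NaCl, 0.05% P20, 3% DMSO, with inhibitor present. Compound injected at several concentrations, 1 min contact each at 50 μL/min, then 10 min final dissociation. kon, koff and KD obtained from a 1:1 binding model fit.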
For orientation: SPR reads the build-up and loss of mass on a sensor chip optically.

Data set [6] relates to Hepatitis C virus. Kind of data set: Antiviral activity against HCV subtype 1b in human Huh7.5 cells expressing subgenomic HCV replicons and coexpressing luciferase reporter gene in presence of 40% human serum. It is filed as functional, cell-based, Hepacivirus hominis. To be noted: genotype 1b, Huh-7. An outline of the steps:
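Genotype 1b luciferase replicon in Huh7.5 cells with 40% human serum added to the assay medium, in phenol red-free DMEM without G418. Sixteen half-log dilutions in triplicate. Luciferase read after 72 h relative to DMSO-treated cells, giving EC50.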

For data set [7], the system named is PBMC. Kind of data set: Cytotoxicity against PHA-stimulated human PBMC by 5-bromo-2'-deoxyuridine incorporation assay. It is filed as cell-based. In a few lines: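 Fresh PBMCs from two human donors in X-VIVO 15 medium, stimulated with PHA. Seven concentrations taken from a half-log series. Incubated 60 h at 37 °C, 5% CO2, with BrdU added for the final 12 h. Incorporation read by anti-BrdU ELISA at 450 nm. Percent inhibition against PHA-stimulated untreated cells after background subtraction, four-parameter fit giving IC50.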

Data set [8] has as its target T1, Solute carrier organic anion transporter family member 1B1. Kind of data set: Inhibition of OATP1B1 (unknown origin) expressed in HEK293 cells using [3H]estradiol-17beta-glucuronide substrate. It is filed as ADME, cell-based. In a few lines: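 Recombinant OATP1B1 or OATP1B3 expressed in HEK293 cells, with [3H]estradiol-17β-glucuronide as substrate; IC50 determined.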

The target in data set [9] is Bile salt export pump (Homo sapiens, UniProt O95342). Briefly: Inhibition of BSEP (unknown origin) expressed in HEK293 cells using [3H]taurocholic acid substrate. Format: ADME, cell-based. An outline of the steps:
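BSEP activity in HEK293 cells, measured with [3H]taurocholic acid uptake as substrate; IC50 reported.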

Data set [10] addresses T2, Broad substrate specificity ATP-binding cassette transporter ABCG2 (Homo sapiens, UniProt Q9UNQ0).
T2 sequence (Q9UNQ0 whole entry): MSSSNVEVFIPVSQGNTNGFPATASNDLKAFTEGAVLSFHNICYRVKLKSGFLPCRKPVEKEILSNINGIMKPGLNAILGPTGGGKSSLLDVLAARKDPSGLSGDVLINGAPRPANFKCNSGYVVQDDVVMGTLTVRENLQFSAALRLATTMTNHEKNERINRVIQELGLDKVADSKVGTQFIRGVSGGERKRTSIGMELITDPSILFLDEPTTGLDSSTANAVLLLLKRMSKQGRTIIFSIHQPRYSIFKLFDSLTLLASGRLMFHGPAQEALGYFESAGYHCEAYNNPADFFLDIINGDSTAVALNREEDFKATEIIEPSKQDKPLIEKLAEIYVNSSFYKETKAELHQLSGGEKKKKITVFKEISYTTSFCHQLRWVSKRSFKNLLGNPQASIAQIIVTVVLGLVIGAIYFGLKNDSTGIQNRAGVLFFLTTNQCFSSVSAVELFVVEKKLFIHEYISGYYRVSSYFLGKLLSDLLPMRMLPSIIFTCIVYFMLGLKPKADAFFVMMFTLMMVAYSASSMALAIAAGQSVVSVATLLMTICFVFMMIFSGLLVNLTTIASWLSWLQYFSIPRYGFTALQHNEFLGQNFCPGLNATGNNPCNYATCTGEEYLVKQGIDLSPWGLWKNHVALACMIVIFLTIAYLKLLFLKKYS
Kind of data set: Inhibition of BCRP (unknown origin) expressed in T8 cells using Bodipy FL-prazosin substrate. Format: ADME, cell-based. In a few lines: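 BCRP activity in T8 cells, measured with Bodipy FL-prazosin as substrate; IC50 reported.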

For data set [11], the target named is ATP-dependent translocase ABCB1 (Homo sapiens, UniProt P08183). Briefly: Inhibition of MDR1 (unknown origin) expressed in MDA T0.3 cells using rhodamine 123 substrate. Format: ADME, cell-based. An outline of the steps:
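MDR1 activity in MDA T0.3 cells, measured with rhodamine 123 as substrate; IC50 reported.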

Data set [12] in a line: AUC in rat plasma at 25 mg/kg, po after 72 hrs. Format: ADME, organism-based. The arrangement: time < 72 hr, dose 25 mg/kg, route oral. An outline of the steps:
(§1)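 Oral dosing as a solution in MEPC: rat 25 mg/kg, dog 1 mg/kg. Blood and plasma collected separately over 0−72 h and AUC computed for each matrix.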

A short description of data set [13]: AUC in dog plasma at 1 mg/kg, po after 72 hrs. The arrangement: time < 72 hr, dose 1 mg/kg, route oral. It is filed as ADME, organism-based, Canis lupus familiaris. An outline of the steps: as §1

The source of these data is ChEMBL document CHEMBL3351593, “Potent nonimmunosuppressive cyclophilin inhibitors with improved pharmaceutical properties and decreased transporter inhibition” (J Med Chem, 2014).

One may read the Kd as the constant that tells how readily two partners part at equilibrium. A high value points to lower affinity. As usually defined, the EC50 is the midpoint of the concentration-response curve. The term IC50 denotes the concentration needed to halve the response being measured. One may read the AUC as concentration integrated over time. Read a high AUC as high exposure.

≈ marks a conversion by molar mass, not a printed value. Some results are limits rather than exact numbers.

Chain of Peptidyl-prolyl cis-trans isomerase A (P62937 whole entry): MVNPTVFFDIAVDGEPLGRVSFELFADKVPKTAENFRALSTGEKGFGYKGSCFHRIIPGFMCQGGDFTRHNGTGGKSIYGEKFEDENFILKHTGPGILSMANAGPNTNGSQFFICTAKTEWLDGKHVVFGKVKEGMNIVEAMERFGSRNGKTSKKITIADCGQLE
Chain of Peptidyl-prolyl cis-trans isomerase F, mitochondrial (P30405 whole entry): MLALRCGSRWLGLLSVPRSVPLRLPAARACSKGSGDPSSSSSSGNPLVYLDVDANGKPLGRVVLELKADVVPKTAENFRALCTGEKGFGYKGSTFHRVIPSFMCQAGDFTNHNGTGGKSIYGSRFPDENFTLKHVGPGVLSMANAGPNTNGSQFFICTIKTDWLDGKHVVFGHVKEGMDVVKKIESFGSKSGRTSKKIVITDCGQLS
Chain of Bile salt export pump (O95342 whole entry): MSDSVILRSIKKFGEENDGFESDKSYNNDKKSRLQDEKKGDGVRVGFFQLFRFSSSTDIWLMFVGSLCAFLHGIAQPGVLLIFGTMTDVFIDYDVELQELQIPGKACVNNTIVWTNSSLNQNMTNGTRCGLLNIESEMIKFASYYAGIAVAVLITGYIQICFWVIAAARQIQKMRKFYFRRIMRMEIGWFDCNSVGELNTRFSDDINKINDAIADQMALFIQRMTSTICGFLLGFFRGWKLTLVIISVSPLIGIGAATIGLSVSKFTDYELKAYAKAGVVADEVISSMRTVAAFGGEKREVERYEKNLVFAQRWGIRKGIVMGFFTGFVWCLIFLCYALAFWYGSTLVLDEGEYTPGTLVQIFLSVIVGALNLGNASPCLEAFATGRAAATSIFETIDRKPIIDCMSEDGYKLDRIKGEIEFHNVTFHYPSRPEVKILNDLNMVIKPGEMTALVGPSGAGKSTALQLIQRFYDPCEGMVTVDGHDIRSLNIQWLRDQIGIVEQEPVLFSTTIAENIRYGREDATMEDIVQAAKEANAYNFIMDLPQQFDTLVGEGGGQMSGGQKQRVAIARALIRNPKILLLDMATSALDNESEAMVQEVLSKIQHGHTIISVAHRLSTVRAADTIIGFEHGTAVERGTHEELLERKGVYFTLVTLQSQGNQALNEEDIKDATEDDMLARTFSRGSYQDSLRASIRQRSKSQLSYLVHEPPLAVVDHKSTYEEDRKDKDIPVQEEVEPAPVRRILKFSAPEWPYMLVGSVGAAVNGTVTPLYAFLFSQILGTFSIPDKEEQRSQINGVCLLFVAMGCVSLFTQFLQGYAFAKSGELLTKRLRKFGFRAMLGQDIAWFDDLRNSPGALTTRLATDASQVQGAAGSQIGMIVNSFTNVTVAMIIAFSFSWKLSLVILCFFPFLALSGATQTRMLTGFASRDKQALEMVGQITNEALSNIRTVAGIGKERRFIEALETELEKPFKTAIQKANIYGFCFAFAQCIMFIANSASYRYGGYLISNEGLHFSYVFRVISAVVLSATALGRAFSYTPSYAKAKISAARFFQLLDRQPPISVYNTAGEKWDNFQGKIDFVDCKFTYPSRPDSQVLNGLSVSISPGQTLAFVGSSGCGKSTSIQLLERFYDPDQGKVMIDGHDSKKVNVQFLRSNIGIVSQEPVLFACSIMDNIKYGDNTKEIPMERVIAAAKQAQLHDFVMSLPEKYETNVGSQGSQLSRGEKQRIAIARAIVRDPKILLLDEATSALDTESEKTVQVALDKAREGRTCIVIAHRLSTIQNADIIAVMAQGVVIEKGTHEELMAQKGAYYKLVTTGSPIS
Chain of ATP-dependent translocase ABCB1 (P08183 whole entry): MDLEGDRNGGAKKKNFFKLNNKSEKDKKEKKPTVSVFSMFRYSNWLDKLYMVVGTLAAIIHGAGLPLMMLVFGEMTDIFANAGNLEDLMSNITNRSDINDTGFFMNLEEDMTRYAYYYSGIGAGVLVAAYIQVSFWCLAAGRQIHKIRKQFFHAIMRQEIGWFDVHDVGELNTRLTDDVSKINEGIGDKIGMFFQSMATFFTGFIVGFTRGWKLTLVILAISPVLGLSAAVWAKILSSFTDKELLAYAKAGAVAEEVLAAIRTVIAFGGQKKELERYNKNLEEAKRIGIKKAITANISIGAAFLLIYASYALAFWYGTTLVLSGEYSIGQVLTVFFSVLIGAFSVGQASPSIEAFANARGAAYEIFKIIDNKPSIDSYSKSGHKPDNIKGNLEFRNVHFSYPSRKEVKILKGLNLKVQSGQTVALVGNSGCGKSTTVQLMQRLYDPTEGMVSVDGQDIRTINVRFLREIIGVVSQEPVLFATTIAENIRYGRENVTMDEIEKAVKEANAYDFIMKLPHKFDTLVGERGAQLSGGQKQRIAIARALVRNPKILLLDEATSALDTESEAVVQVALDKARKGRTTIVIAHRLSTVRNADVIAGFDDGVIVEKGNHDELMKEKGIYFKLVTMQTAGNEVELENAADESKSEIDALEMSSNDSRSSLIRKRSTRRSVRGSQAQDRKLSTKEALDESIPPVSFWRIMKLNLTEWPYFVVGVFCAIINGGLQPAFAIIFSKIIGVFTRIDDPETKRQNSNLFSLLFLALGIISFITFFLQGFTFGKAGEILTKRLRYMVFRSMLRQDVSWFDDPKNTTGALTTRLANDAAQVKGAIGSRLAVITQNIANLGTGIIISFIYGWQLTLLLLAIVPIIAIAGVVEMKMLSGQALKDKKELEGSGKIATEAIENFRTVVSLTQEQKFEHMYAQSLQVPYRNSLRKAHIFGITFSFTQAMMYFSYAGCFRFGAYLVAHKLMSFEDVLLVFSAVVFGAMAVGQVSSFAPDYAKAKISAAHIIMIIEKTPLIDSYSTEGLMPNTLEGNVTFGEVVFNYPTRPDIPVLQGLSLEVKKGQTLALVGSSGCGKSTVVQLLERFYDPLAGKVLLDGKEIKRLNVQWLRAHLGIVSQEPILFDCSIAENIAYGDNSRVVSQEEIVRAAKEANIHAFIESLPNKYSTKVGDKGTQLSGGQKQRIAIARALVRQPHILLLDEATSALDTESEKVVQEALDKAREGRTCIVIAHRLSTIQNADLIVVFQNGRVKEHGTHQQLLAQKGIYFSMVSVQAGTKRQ

Consider `C/C=C/C[C@@H](C)[C@@H](O)[C@H]1C(=O)N[C@@H](CC)C(=O)N(C)[C@H](C)C(=O)N(C)[C@@H]([C@@H](C)CN2CCN(CCOC)CC2)C(=O)N[C@@H](C(C)C)C(=O)N(C)[C@@H](CC(C)C)C(=O)N[C@@H](C)C(=O)N[C@H](C)C(=O)N(C)[C@@H](CC(C)C)C(=O)N(C)[C@@H](CC(C)C)C(=O)N(C)[C@@H](C(C)C)C(=O)N1C`, for which the dissociation constant (Kd) is 1.2 nM in data set [1] and 0.9 nM in data set [5]. Besides, the EC50 in data set [2] is 40 nM; in [6] it was 42 nM. Besides, the half-inhibitory concentration (IC50) is 6100 nM in [3]; 13200 nM in data set [7]; 1200 nM in [8]; 1600 nM in data set [9]; over 25000 nM in [10]; 6300 nM in [11]. Moreover, the solubility kinetic in data set [4] was determined as 1100 µg/mL (≈ 818 µM). Moreover, the AUC at 72 h in data set [12] was found to be 5.8 µM·h; in data set [13], 0.9 µM·h.

In the case of `C/C=C/C[C@@H](C)[C@@H](O)[C@H]1C(=O)N[C@@H](CC)C(=O)N(C)[C@H](C)C(=O)N(CC)[C@@H](C(C)C)C(=O)N[C@@H](C(C)C)C(=O)N(C)[C@@H](CC(C)C)C(=O)N[C@@H](C)C(=O)N[C@H](C)C(=O)N(C)[C@@H](CC(C)C)C(=O)N(C)[C@@H](CC(C)C)C(=O)N(C)[C@@H](C(C)C)C(=O)N1C` [ALISPORIVIR], the Kd in [1] turned out to be 2.2 nM; in data set [5], 1 nM. The concentration giving a half-maximal response (EC50) turned out to be 46 nM in [2] and 116 nM in [6]. For the same molecule, the IC50 in [3] was 800 nM; in data set [7], 500 nM; in [8] it was 180 nM; in [9], 110 nM; in data set [10], 2500 nM; in [11] it was 590 nM. The solubility kinetic in data set [4] was under 5 µg/mL. In addition, the AUC at 72 h was 2.3 µM·h in data set [12] and 0.4 µM·h in data set [13].
